Data taken from ChEMBL document CHEMBL1828552, “Synthesis and studies of novel 2-(4-cyano-3-trifluoromethylphenyl amino)-4-(quinoline-4-yloxy)-6-(piperazinyl/piperidinyl)-s-triazines as potential antimicrobial, antimycobacterial and anticancer agents” (2011).
Values after ≈ are worked out from the molar mass of the structure shown.

Legend:
[1] = system: Staphylococcus aureus; test: Antibacterial activity against 10^5 CFU/mL Staphylococcus aureus MTCC 96 after 24 hrs by disc diffusion technique; assay type: functional
Procedure, shortened: (§1)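 Disc diffusion on Mueller–Hinton agar poured 5 mm deep. The surface was swabbed with a 10⁵ CFU/mL […] suspension. Filter-paper discs 6.25 mm in diameter were soaked in compound in DMSO and placed on the agar. Plates were incubated 24 h at 37 ± 1 °C, and the inhibition zone was measured in mm. A DMSO disc served as blank.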

[2] = system: Staphylococcus aureus; test: Antibacterial activity against 10^5 CFU/mL Staphylococcus aureus MTCC 96 after 24 hrs by agar streak dilution method; assay type: functional; details: MTCC 96, 24 h
Procedure, shortened: (§2)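 Agar streak dilution. Stock 100 µg/mL in DMSO; graded amounts were mixed into molten nutrient agar and poured at 4–5 mm depth. Plates carried serial dilutions over […]. About 10⁵ CFU/mL of each bacterium was applied, and plates were incubated at 37 ± 1 °C for 24 h. MIC was read from the dilution series.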

[3] = system: Bacillus cereus; test: Antibacterial activity against 10^5 CFU/mL Bacillus cereus MTCC 619 after 24 hrs by disc diffusion technique; assay type: functional; procedure, shortened: as §1
[4] = system: Bacillus cereus; test: Antibacterial activity against 10^5 CFU/mL Bacillus cereus MTCC 619 after 24 hrs by agar streak dilution method; assay type: functional; details: MTCC 619, 24 h; procedure, shortened: as §2
[5] = system: DU-145; test: Cytotoxicity against […] human DU145 cells after 48 hrs by SRB assay; assay type: functional; details: DU-145, 48 h
Procedure, shortened: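 SRB assay in DU-145 cells grown in RPMI 1640 with 10% FBS and 2 mM L-glutamine. Cells were plated and held 24 h before addition of four 10-fold concentrations. After 48 h, cells were TCA-fixed, stained with 0.4% SRB and read at 540 nm. GI50, TGI and LC50 were derived against time-zero and control wells; each value is the mean of three experiments.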

[6] = system: Escherichia coli; test: Antibacterial activity against 10^5 CFU/mL Escherichia coli MTCC 739 after 24 hrs by disc diffusion technique; assay type: functional; procedure, shortened: as §1
[7] = system: Escherichia coli; test: Antibacterial activity against 10^5 CFU/mL Escherichia coli MTCC 739 after 24 hrs by agar streak dilution method; assay type: functional; details: MTCC 739, 24 h; procedure, shortened: as §2
[8] = system: Pseudomonas aeruginosa; test: Antibacterial activity against 10^5 CFU/mL Pseudomonas aeruginosa MTCC 741 after 24 hrs by disc diffusion technique; assay type: functional; procedure, shortened: as §1
[9] = system: Pseudomonas aeruginosa; test: Antibacterial activity against 10^5 CFU/mL Pseudomonas aeruginosa MTCC 741 after 24 hrs by agar streak dilution method; assay type: functional; details: MTCC 741, 24 h; procedure, shortened: as §2
[10] = system: Klebsiella pneumoniae; test: Antibacterial activity against 10^5 CFU/mL Klebsiella pneumoniae MTCC 109 after 24 hrs by disc diffusion technique; assay type: functional; procedure, shortened: as §1
[11] = system: Klebsiella pneumoniae; test: Antibacterial activity against 10^5 CFU/mL Klebsiella pneumoniae MTCC 109 after 24 hrs by agar streak dilution method; assay type: functional; details: MTCC 109, 24 h; procedure, shortened: as §2
[12] = system: Salmonella typhi; test: Antibacterial activity against 10^5 CFU/mL Salmonella typhi MTCC 733 after 24 hrs by disc diffusion technique; assay type: functional, Salmonella enterica subsp. enterica serovar Typhi
Procedure, shortened: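 Disc diffusion. Mueller-Hinton agar autoclaved 120 °C 30 min, poured 5 mm deep. Surface swabbed with 10⁵ CFU/mL suspension […]. 6.25 mm filter-paper discs soaked in compound in DMSO; DMSO-only disc as blank. Incubated 37 ± 1 °C, 24 h for bacteria or 48 h for fungi. Ciprofloxacin and ketoconazole discs as reference drugs. Inhibition zone measured in mm.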

[13] = system: Salmonella typhi; test: Antibacterial activity against 10^5 CFU/mL Salmonella typhi MTCC 733 after 24 hrs by agar streak dilution method; assay type: functional, Salmonella enterica subsp. enterica serovar Typhi; details: Salmonella enterica, MTCC 733, 24 h
[14] = system: Proteus vulgaris; test: Antibacterial activity against 10^5 CFU/mL Proteus vulgaris MTCC 1771 after 24 hrs by disc diffusion technique; assay type: functional; procedure, shortened: as §1
[15] = system: Proteus vulgaris; test: Antibacterial activity against 10^5 CFU/mL Proteus vulgaris MTCC 1771 after 24 hrs by agar streak dilution method; assay type: functional; details: MTCC 1771, 24 h; procedure, shortened: as §2
[16] = system: Shigella flexneri; test: Antibacterial activity against 10^5 CFU/mL Shigella flexneri MTCC 1457 after 24 hrs by disc diffusion technique; assay type: functional; procedure, shortened: as §1
[17] = system: Shigella flexneri; test: Antibacterial activity against 10^5 CFU/mL Shigella flexneri MTCC 1457 after 24 hrs by agar streak dilution method; assay type: functional; details: MTCC 1457, 24 h; procedure, shortened: as §2
[18] = system: Aspergillus niger; test: Antifungal activity against 10^5 CFU/mL Aspergillus niger MTCC 282 after 48 hrs by disc diffusion technique; assay type: functional
[19] = system: Aspergillus niger; test: Antifungal activity against 10^5 CFU/mL Aspergillus niger MTCC 282 after 48 hrs by agar streak dilution method; assay type: functional; details: MTCC 282, 48 h
Procedure, shortened: (§3)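 Agar streak dilution for fungi. Stock 100 µg/mL in DMSO; graded amounts were mixed into molten Sabouraud dextrose agar and poured at 4–5 mm depth. Serial dilutions ran over […]. About 10⁵ CFU/mL inoculum was applied, with incubation at 37 ± 1 °C for 48 h. MIC was read from the dilution series.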

[20] = system: Aspergillus fumigatus; test: Antifungal activity against 10^5 CFU/mL Aspergillus fumigatus MTCC 343 after 48 hrs by disc diffusion technique; assay type: functional
[21] = system: Aspergillus fumigatus; test: Antifungal activity against 10^5 CFU/mL Aspergillus fumigatus MTCC 343 after 48 hrs by agar streak dilution method; assay type: functional; details: MTCC 343, 48 h; procedure, shortened: as §3
[22] = system: Aspergillus clavatus; test: Antifungal activity against 10^5 CFU/mL Aspergillus clavatus MTCC 1323 after 48 hrs by disc diffusion technique; assay type: functional
[23] = system: Aspergillus clavatus; test: Antifungal activity against 10^5 CFU/mL Aspergillus clavatus MTCC 1323 after 48 hrs by agar streak dilution method; assay type: functional; details: MTCC 1323, 48 h; procedure, shortened: as §3
[24] = system: Candida albicans; test: Antifungal activity against 10^5 CFU/mL Candida albicans MTCC 183 after 48 hrs by disc diffusion technique; assay type: functional
[25] = system: Candida albicans; test: Antifungal activity against 10^5 CFU/mL Candida albicans MTCC 183 after 48 hrs by agar streak dilution method; assay type: functional; details: MTCC 183, 48 h; procedure, shortened: as §3

Structure (SMILES) | inhibition zone (IZ) [1] | MIC [2] | inhibition zone (IZ) [3] | MIC [4] | GI50 [5] | LC50 (concentration giving 50% net cell kill relative to time zero) [5] | TGI [5] | inhibition zone (IZ) [6] | MIC [7] | inhibition zone (IZ) [8] | MIC [9] | inhibition zone (IZ) [10] | MIC [11] | inhibition zone (IZ) [12] | MIC [13] | inhibition zone (IZ) [14] | MIC [15] | inhibition zone (IZ) [16] | MIC [17] | inhibition zone (IZ) [18] | also measured
CN1CCN(c2nc(Nc3ccc(C#N)c(C(F)(F)F)c3)nc(Oc3ccnc4ccccc34)n2)CC1 | <10 mm | 100 µg/mL (≈ 197 µM) | <10 mm | 100 µg/mL (≈ 197 µM) | 51.2 µM | > 100 µM | > 100 µM | <10 mm | 100 µg/mL (≈ 197 µM) | 14 mm | 100 µg/mL (≈ 197 µM) | <10 mm | 100 µg/mL (≈ 197 µM) | 13 mm | 100 µg/mL (≈ 197 µM) | <10 mm | 100 µg/mL (≈ 197 µM) | 11 mm | 100 µg/mL (≈ 197 µM) | <10 mm | MIC [19]: 100 µg/mL (≈ 197 µM); inhibition zone (IZ) [20]: <10 mm; MIC [21]: 100 µg/mL (≈ 197 µM); inhibition zone (IZ) [22]: <10 mm; MIC [23]: 100 µg/mL (≈ 197 µM); inhibition zone (IZ) [24]: <10 mm; MIC [25]: 100 µg/mL (≈ 197 µM)
CC(C)N1CCN(c2nc(Nc3ccc(C#N)c(C(F)(F)F)c3)nc(Oc3ccnc4ccccc34)n2)CC1 | 23 mm | 50 µg/mL (≈ 93.5 µM) | 22 mm | 50 µg/mL (≈ 93.5 µM) | > 100 µM | > 100 µM | > 100 µM | 22 mm | 50 µg/mL (≈ 93.5 µM) | 22 mm | 25 µg/mL (≈ 46.8 µM) | 21 mm | 100 µg/mL (≈ 187 µM) | 21 mm | 100 µg/mL (≈ 187 µM) | 21 mm | 100 µg/mL (≈ 187 µM) | 21 mm | 50 µg/mL (≈ 93.5 µM) | <10 mm | MIC [19]: 100 µg/mL (≈ 187 µM); inhibition zone (IZ) [20]: 17 mm; MIC [21]: 100 µg/mL (≈ 187 µM); inhibition zone (IZ) [22]: 17 mm; MIC [23]: 100 µg/mL (≈ 187 µM); inhibition zone (IZ) [24]: 18 mm; MIC [25]: 100 µg/mL (≈ 187 µM)
N#Cc1ccc(Nc2nc(Oc3ccnc4ccccc34)nc(N3CCN(Cc4ccccc4)CC3)n2)cc1C(F)(F)F | 22 mm | 100 µg/mL (≈ 172 µM) | 22 mm | 100 µg/mL (≈ 172 µM) | > 100 µM | > 100 µM | > 100 µM | 14 mm | 100 µg/mL (≈ 172 µM) | 15 mm | 100 µg/mL (≈ 172 µM) | <10 mm | 100 µg/mL (≈ 172 µM) | 14 mm | 100 µg/mL (≈ 172 µM) | 16 mm | 100 µg/mL (≈ 172 µM) | 11 mm | 100 µg/mL (≈ 172 µM) | <10 mm | MIC [19]: 100 µg/mL (≈ 172 µM); inhibition zone (IZ) [20]: <10 mm; MIC [21]: 100 µg/mL (≈ 172 µM); inhibition zone (IZ) [22]: 12 mm; MIC [23]: 100 µg/mL (≈ 172 µM); inhibition zone (IZ) [24]: <10 mm; MIC [25]: 100 µg/mL (≈ 172 µM)
N#Cc1ccc(Nc2nc(Oc3ccnc4ccccc34)nc(N3CCC(Cc4ccccc4)CC3)n2)cc1C(F)(F)F | 24 mm | 100 µg/mL (≈ 172 µM) | 22 mm | 50 µg/mL (≈ 86 µM) | > 100 µM | > 100 µM | > 100 µM | 14 mm | 100 µg/mL (≈ 172 µM) | 19 mm | 100 µg/mL (≈ 172 µM) | 16 mm | 100 µg/mL (≈ 172 µM) | 16 mm | 100 µg/mL (≈ 172 µM) | 17 mm | 100 µg/mL (≈ 172 µM) | 14 mm | 100 µg/mL (≈ 172 µM) | <10 mm | MIC [19]: 100 µg/mL (≈ 172 µM); inhibition zone (IZ) [20]: <10 mm; MIC [21]: 100 µg/mL (≈ 172 µM); inhibition zone (IZ) [22]: 14 mm; MIC [23]: 100 µg/mL (≈ 172 µM); inhibition zone (IZ) [24]: 15 mm; MIC [25]: 100 µg/mL (≈ 172 µM)
